Laboratory results: ChEMBL document CHEMBL1275302, “Synthesis and in vitro antiproliferative activity of 5-alkyl-12(H)-quino[3,4-b] [1,4]benzothiazinium salts” (Eur J Med Chem, 2010)
In brackets after ≈: the same amount, converted by molar mass. Activity calls are given as the source filed them. No cut-off for these calls is given here.

Legend:
Assay type in all cases: functional, cell-based
[1] = tested on: HCT-116; assay: Antiproliferative activity against human HCT116 cells after 24 hrs by MTS assay; conditions: HCT-116, 24 h
Procedure, shortened: (§1)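 Cells kept at 37 °C, 5% CO2; seeded 1 × 10⁴ cells/well in D-MEM with 12% FCS, streptomycin and penicillin. After 24 h (about 80% confluent), aqueous stocks (DMSO added if needed) diluted in medium and added at various concentrations, 12 or 24 h incubation. Cells washed in PBS, resuspended in Phenol Red-free DMEM with MTS; formazan absorbance read. Survival as % of control; mean ± SD of three experiments; IC50 determined.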

[2] = tested on: Lewis lung carcinoma cell line; assay: Antiproliferative activity against mouse LLC cells after 24 hrs by MTS assay; procedure, shortened: as §1
[3] = tested on: HCT-116; assay: Antiproliferative activity against human HCT116 cells at 0.1 to 100 ug/ml after 24 hrs by MTS assay; procedure, shortened: as §1
[4] = tested on: Lewis lung carcinoma cell line; assay: Antiproliferative activity against mouse LLC cells at 0.1 to 100 ug/ml after 24 hrs by MTS assay; procedure, shortened: as §1

Compound	IC50 [1] [µg/mL]	IC50 [2] [µg/mL]	Activity [3]	Activity [4]
C[n+]1cc2c(c3ccccc31)Nc1ccc(Br)cc1S2.[Cl-]	6.9	6.5	–	–
COc1cccc2c1C(=O)c1c(O)c3c(c(O)c1C2=O)C[C@@](O)(C(=O)CO)C[C@@H]3O[C@H]1C[C@H](N)[C@H](O)[C@H](C)O1 [DOXORUBICIN]	3.3 (≈ 6.07 µM)	3.7 (≈ 6.81 µM)	–	–
CCCCCCCCCC[n+]1cc2c(c3ccccc31)Nc1ccccc1S2.[Br-]	19.6	17.1	–	–
C[n+]1cc2c(c3ccccc31)Nc1c(O)cccc1S2	–	–	inactive	inactive
C[n+]1cc2c(c3ccccc31)Nc1cccnc1S2.[Cl-]	17.2	13.2	–	–
C[n+]1cc2c(c3ccccc31)Nc1ccc(F)cc1S2.[Cl-]	6.7	6.4	–	–
C[n+]1cc2c(c3ccccc31)Nc1cc(O)ccc1S2.[Cl-]	7.6	5.7	–	–
C[n+]1cc2c(c3ccccc31)Nc1c(N)cccc1S2	–	–	inactive	inactive
C[n+]1cc2c(c3ccccc31)Nc1ccccc1S2.[Cl-]	7.8	2.3	–	–
C[n+]1cc2c(c3ccccc31)Nc1ccc(O)cc1S2.[Cl-]	6.7	7.2	–	–
C[n+]1cc2c(c3ccccc31)Nc1ccc(N)cc1S2.[Cl-]	5.1	8.9	–	–
C[n+]1cc2c(c3ccccc31)Nc1ccc(Cl)cc1S2.[Cl-]	7.4	5.4	–	–
C[n+]1cc2c(c3ccccc31)Nc1cc(N)ccc1S2.[Cl-]	2.2	4.7	–	–
Cc1ccc2c(c1)Sc1c[n+](C)c3ccccc3c1N2.[Cl-]	4.4	8.8	–	–
CCCC[n+]1cc2c(c3ccccc31)Nc1ccccc1S2.[Br-]	14.4	14	–	–
Cc1cccc2c1Nc1c(c[n+](C)c3ccccc13)S2	–	–	inactive	inactive
